Data published in ChEMBL document CHEMBL2177092, “Phosphoramidate ProTides of the anticancer agent FUDR successfully deliver the preformed bioactive monophosphate in cells and confer advantage over the parent nucleoside” (J Med Chem, 2011).

Legend:
CCRF-CEM [1] = assay: Ratio of IC50 for human CEM cells expressing human ENT1 transporter in presence of dipyridamole to IC50 for human CEM cells expressing human ENT1 transporter; format: functional
How it was run: (§1)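 Human T-lymphocyte CEM cells with (CEM/hEnt-1) or lacking (CEM/hEnt-0) the hENT1 transporter were seeded at 60 000 cells/well with graded compound concentrations. Transporter-inhibition runs added dipyridamole (10 μM) or NBMPR (10 μM) to CEM/hEnt-1 cells. […] Ratios are formed against untreated CEM/hEnt-1 IC50. Mean of 2–4 experiments.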

CCRF-CEM [2] = assay: Cytostatic activity against human CEM cells expressing human ENT1 transporter after 72 hrs by cell counting in presence of NBMPR; format: functional, cell-based
How it was run: (§2)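 CEM/hEnt-1 cells with 10 μM dipyridamole or 10 μM NBMPR added alongside graded compound levels, in DMEM with 10% FBS, 10 mM Hepes and 1 mM sodium pyruvate at 37 °C under 5% CO2. Seeded at 60 000 cells/well, counted by Coulter counter after 3 days.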

CCRF-CEM [3] = assay: Cytostatic activity against human CEM cells expressing human ENT1 transporter after 72 hrs by cell counting in presence of dipyridamole; format: functional, cell-based; how it was run: as §2
CCRF-CEM [4] = assay: Ratio of IC50 for human CEM cells expressing human ENT1 transporter in presence of NBMPR to IC50 for human CEM cells expressing human ENT1 transporter; format: functional; how it was run: as §1
CCRF-CEM [5] = assay: Cytostatic activity against human CEM cells expressing human ENT1 transporter after 72 hrs by cell counting; format: functional, cell-based
How it was run: (§3)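 Suspension leukemia cells in DMEM with 10% FBS, 10 mM Hepes and 1 mM sodium pyruvate at 37 °C under 5% CO2. Seeded at 60 000 cells/well with graded compound levels. Grown 48 h (L1210) or 72 h (CEM), then counted by Coulter counter. […] Mean ± SD of two to four independent experiments.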

CCRF-CEM [6] = assay: Ratio of IC50 for ENT1 transporter-deficient human CEM cells to IC50 for human CEM cells expressing human ENT1 transporter after 72 hrs by cell counting; format: functional; how it was run: as §1
CCRF-CEM [7] = assay: Cytostatic activity against ENT1 transporter-deficient human CEM cells after 72 hrs by cell counting; format: functional, cell-based; how it was run: as §3
L1210 [8] = assay: Cytostatic activity against Mycoplasma hyorhinis-infected mouse L1210 cells after 48 hrs by cell counting; format: functional, cell-based; conditions: L1210, 48 h
How it was run: (§4)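 Suspension leukemia cells in DMEM with 10% FBS, 10 mM Hepes and 1 mM sodium pyruvate at 37 °C under 5% CO2. Seeded at 60 000 cells/well with graded compound levels. Grown 48 h (L1210) or 72 h (CEM), then counted by Coulter counter. Mean ± SD of two to four independent experiments.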

L1210 [9] = assay: Ratio of IC50 for Mycoplasma hyorhinis-infected mouse L1210 cells to IC50 for mouse L1210/0 cells after 48 hrs by cell counting; format: functional
How it was run: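 Murine L1210/0 cells were compared with L1210/TK cells, selected for resistance to 5-bromo-2'-dUrd, and with L1210.Hyor cells, chronically infected with Mycoplasma hyorhinis. Cells were grown in DMEM with 10% FBS, 10 mM Hepes and 1 mM pyruvate at 37 °C and 5% CO2, then seeded at 60 000 cells/well with compound. They were Coulter-counted after 48 h. […] Mean of 2–4 experiments.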

L1210 [10] = assay: Cytostatic activity against thymidine-kinase deficient mouse L1210 cells after 48 hrs by cell counting; format: functional, cell-based; conditions: L1210, 48 h; how it was run: as §4
[11] = Cytostatic activity against mouse L1210/0 cells after 48 hrs by cell counting; format: functional, cell-based; conditions: L1210/0, 48 h; how it was run: as §4
CCRF-CEM [12] = assay: Cytostatic activity against thymidine-kinase deficient human CEM cells after 72 hrs by cell counting; format: functional, cell-based; how it was run: as §4
CCRF-CEM [13] = assay: Cytostatic activity against human CEM/0 cells after 72 hrs by cell counting; format: functional, cell-based; how it was run: as §3
HeLa [14] = assay: Cytostatic activity against human HeLa cells […] by cell counting; format: functional, cell-based
HeLa [15] = assay: Cytostatic activity against thymidine-kinase deficient human HeLa cells […]; format: functional, cell-based

Compound	Ratio IC50 (CCRF-CEM [1])	IC50 (CCRF-CEM [2]) [nM]	IC50 (CCRF-CEM [3]) [nM]	Ratio IC50 (CCRF-CEM [4])	IC50 (CCRF-CEM [5]) [nM]	Ratio IC50 (CCRF-CEM [6])	IC50 (CCRF-CEM [7]) [nM]	IC50 (L1210 [8]) [nM]	Ratio IC50 (L1210 [9])	IC50 (L1210 [10]) [nM]	IC50 [11] [nM]	IC50 (CCRF-CEM [12]) [nM]	IC50 (CCRF-CEM [13]) [nM]	IC50 (HeLa [14]) [nM]	IC50 (HeLa [15]) [nM]
O=c1[nH]c(=O)n([C@H]2C[C@H](O)[C@@H](COP(=O)(O)O)O2)cc1F [5-FLUORODEOXYURIDYLATE]	20	1060	1740	20	50	72	3600	–	–	–	–	–	–	–	–
CCOC(=O)C(C)(C)NP(=O)(OC[C@H]1O[C@@H](n2cc(F)c(=O)[nH]c2=O)C[C@@H]1O)Oc1ccccc1 (mixture of isomers)	2	2560	2350	2	370	7	5800	260	8.7	4600	30	22000	650	590	17000
CCOC(=O)C(C)(C)NP(=O)(OC[C@H]1O[C@@H](n2cc(F)c(=O)[nH]c2=O)C[C@@H]1O)Oc1cccc2ccccc12 (mixture of isomers)	2	620	520	2	210	7	1400	170	3	820	56	6900	360	200	3200
C[C@H](NP(=O)(OC[C@H]1O[C@@H](n2cc(F)c(=O)[nH]c2=O)C[C@@H]1O)Oc1cccc2ccccc12)C(=O)OCC(C)(C)C (mixture of isomers)	–	–	–	–	–	–	–	180	1.9	1200	93	6700	490	700	32000
CCCCCOC(=O)[C@@H](NP(=O)(OC[C@H]1O[C@@H](n2cc(F)c(=O)[nH]c2=O)C[C@@H]1O)Oc1cccc2ccccc12)[C@@H](C)CC (mixture of isomers)	–	–	–	–	–	–	–	700	1.67	12000	420	17000	460	300	11000
CCOC(=O)[C@H](C)NP(=O)(OC[C@H]1O[C@@H](n2cc(F)c(=O)[nH]c2=O)C[C@@H]1O)Oc1ccccc1 (mixture of isomers)	–	–	–	–	–	–	–	540	5	940	110	14000	920	480	9800
O=C(OCc1ccccc1)[C@H](Cc1ccccc1)NP(=O)(OC[C@H]1O[C@@H](n2cc(F)c(=O)[nH]c2=O)C[C@@H]1O)Oc1cccc2ccccc12 (mixture of isomers)	–	–	–	–	–	–	–	230	11	5600	21	7200	100	160	6800
C[C@H](NP(=O)(OC[C@H]1O[C@@H](n2cc(F)c(=O)[nH]c2=O)C[C@@H]1O)Oc1cccc2ccccc12)C(=O)OC1CCOCC1 (mixture of isomers)	–	–	–	–	–	–	–	480	11.7	27000	41	43000	110	130	15000
CCCCCOC(=O)C(C)(C)NP(=O)(OC[C@H]1O[C@@H](n2cc(F)c(=O)[nH]c2=O)C[C@@H]1O)Oc1cccc2ccccc12 (mixture of isomers)	–	–	–	–	–	–	–	19	0.42	300	45	5400	140	120	2300
CCCOC(=O)[C@H](C)NP(=O)(OC[C@H]1O[C@@H](n2cc(F)c(=O)[nH]c2=O)C[C@@H]1O)Oc1cccc2ccccc12 (mixture of isomers)	–	–	–	–	–	–	–	36	1.2	160	30	1100	140	110	2500
CC(C)(NP(=O)(OC[C@H]1O[C@@H](n2cc(F)c(=O)[nH]c2=O)C[C@@H]1O)Oc1cccc2ccccc12)C(=O)OCc1ccccc1 (mixture of isomers)	2	280	160	2	50	7	400	45	2.4	130	19	2400	160	78	3100
C[C@H](NP(=O)(OC[C@H]1O[C@@H](n2cc(F)c(=O)[nH]c2=O)C[C@@H]1O)Oc1cccc2ccccc12)C(=O)OC1CCCC1 (mixture of isomers)	–	–	–	–	–	–	–	24	1.5	130	16	920	35	71	2200
O=C(OCc1ccccc1)[C@@H]1CCCN1P(=O)(OC[C@H]1O[C@@H](n2cc(F)c(=O)[nH]c2=O)C[C@@H]1O)Oc1cccc2ccccc12 (mixture of isomers)	–	–	–	–	–	–	–	650	2.5	25000	260	32000	890	1200	26000
CC(C)(NP(=O)(OC[C@H]1O[C@@H](n2cc(F)c(=O)[nH]c2=O)C[C@@H]1O)Oc1ccccc1)C(=O)OCc1ccccc1 (mixture of isomers)	2	610	260	2	170	7	1200	20	0.69	180	29	4800	230	240	3700
C[C@H](NP(=O)(OC[C@H]1O[C@@H](n2cc(F)c(=O)[nH]c2=O)C[C@@H]1O)Oc1cccc2ccccc12)C(=O)OCCC(C)(C)C (mixture of isomers)	–	–	–	–	–	–	–	32	2.7	62	12	190	53	78	1300
